Assay type in all cases: functional
Assay [1] relates to Mus musculus. Description: Antitumor activity was determined for survival range of mice against P-388 leukemia in mice at a dose of 8 mg/kg. Summed up:
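Male B6D2F1J mice, 5 per dose group, implanted ip with 10⁶ P-388 leukemia cells on day 0. Drug given ip daily on days 1-4 (qd × 4) in sterile saline, or in 10% Tween 80 for the butyl thioether. Survival range recorded in days. Untreated control groups had 10-17 animals per experiment. Mice weighed on days 1 and 7.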

The subject of assay [2] is Mus musculus. As to the kind of experiment: Percent increase in life span against P-388 leukemia in mice was determined at a dose of 32 mg/kg. The settings on record: P388. Summed up: (§1)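 Male B6D2F1J mice, 5 per dose group, received 10⁶ P-388 cells ip on day 0. Dosing was ip qd × 4 on days 1-4 in sterile saline, or 10% Tween 80 for the butyl thioether. Median survival times of treated (T) and untreated control (C, 10-17 mice) groups were compared: %ILS = [(T/C) − 1]100. Weights taken on days 1 and 7.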

Assay [3] deals with Mus musculus. As to the kind of experiment: Antitumor activity was determined for 7-day average percent weight change against P-388 leukemia in mice at a dose of 32 mg/kg. Summed up:
(§2)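 Male B6D2F1J mice given 10⁶ P-388 cells ip on day 0, then treated ip once daily on days 1-4 (qd × 4), 5 mice per dose group. Compounds dosed in sterile saline, except one lipophilic thioether given in 10% Tween 80. Mice weighed on days 1 and 7; mean weight per mouse on day 1 and 7-day weight change reported in g and as percent.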

In assay [4] the test system is Mus musculus. Description: Antitumor activity was determined for average 7-day weight change against P-388 leukemia in mice at a dose of 32 mg/kg. Summed up: as §2
For assay [5], the system named is Mus musculus. Description: Antitumor activity was determined for median survival of mice against P-388 leukemia in mice at a dose of 16 mg/kg. In outline:
(§3)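 Male B6D2F1J mice implanted ip with 10⁶ P-388 cells on day 0; test agents given ip on days 1–4 (qd × 4) in sterile saline, or in 10% Tween 80 for the lipophilic thioether. Groups of 5 treated mice, with 10–17 untreated controls per experiment. Mice weighed on days 1 and 7 to give the 7-day weight change in g and %. Survival recorded in days as median and range.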

The test system of assay [6] is Mus musculus. Description: Antitumor activity was determined for 7-day average percent weight change against P-388 leukemia in mice at a dose of 8 mg/kg. Summed up:
as §2

For assay [7], the system named is Mus musculus. Description: Antitumor activity was determined for average weight on day 1 against P-388 leukemia in mice at a dose of 8 mg/kg. In outline:
(§4)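 Male B6D2F1J mice, groups of 5, inoculated ip with 10⁶ P-388 cells on day 0. Drug given ip on days 1-4 (qd × 4) in sterile saline, or in 10% Tween 80 for the poorly water-soluble thioether. Average weight per mouse recorded on day 1, with reweighing on day 7 for percent weight change. Untreated control groups had 10-17 animals per experiment.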

Assay [8] relates to Mus musculus. Description: Antitumor activity was determined for median survival of mice against P-388 leukemia in mice at a dose of 8 mg/kg. In outline:
as §3

Assay [9] deals with Mus musculus. As to the kind of experiment: Antitumor activity was determined for average weight on day 1 against P-388 leukemia in mice at a dose of 32 mg/kg. In outline:
as §4

For assay [10], the system named is Mus musculus. As to the kind of experiment: Antitumor activity was determined for average 7-day weight change against P-388 leukemia in mice at a dose of 8 mg/kg. In outline: as §2
Assay [11] concerns Mus musculus. Description: Antitumor activity was determined for average 7-day weight change against P-388 leukemia in mice at a dose of 16 mg/kg. Summed up: as §2
The subject of assay [12] is Mus musculus. Description: Antitumor activity was determined for survival range of mice against P-388 leukemia in mice at a dose of 32 mg/kg. Summed up:
as §3

In assay [13] the test system is Mus musculus. Description: Antitumor activity was determined for median survival of mice against P-388 leukemia in mice at a dose of 32 mg/kg. Summed up:
as §3

The subject of another assay is L1210. As to the kind of experiment: Evaluated for cytotoxicity against L1210 mouse leukemia cells. The settings on record: read-out: ID50 (the source's name). Summed up:
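L1210 murine leukemia cells in Eagle's minimal essential medium with 15% fetal calf serum, streptomycin (100 μg/mL), penicillin (100 units/mL) and 0.05 mM 2-mercaptoethanol. Cells counted by Coulter counter after 48 h exposure. ID50 is the 50% growth-inhibitory dose. Triplicate assays, standard deviation ±10%.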

The subject of assay [14] is Mus musculus. Description: Percent increase in life span against P-388 leukemia in mice was determined at a dose of 16 mg/kg. The settings on record: P388. Summed up:
as §1

Assay [15] deals with Mus musculus. As to the kind of experiment: Antitumor activity was determined for average weight on day 1 against P-388 leukemia in mice at a dose of 16 mg/kg. In outline:
as §2

Assay [16] concerns Mus musculus. As to the kind of experiment: Antitumor activity was determined for survival range of mice against P-388 leukemia in mice at a dose of 16 mg/kg. Summed up:
as §3

For assay [17], the system named is Mus musculus. Description: Percent increase in life span against P-388 leukemia in mice was determined at a dose of 8 mg/kg. The settings on record: P388. In outline:
as §1

In assay [18] the test system is Mus musculus. Description: Antitumor activity was determined for 7-day average percent weight change against P-388 leukemia in mice at a dose of 16 mg/kg. In outline: as §2

One may read the ILS as how much longer treated animals lived than controls. A low value points to little gain in survival. As for `NC[C@H]1OC(n2cc(F)c(=O)[nH]c2=O)[C@H](O)[C@@H]1O` (stereo not given in full), the Survival range with Mus musculus [1] is recorded as 11; with Mus musculus [12], 11; in the assay on Mus musculus [16], 10. Moreover, the ILS at 32 mg/kg in the assay on Mus musculus [2] worked out at 8%. Besides, the Weight change in the assay with Mus musculus [3] was found to be 12%; with Mus musculus [6], 23%; in the assay with Mus musculus [18] it was 16%. Further, the Average weight with Mus musculus [4] turned out to be 3.2 g mouse-1; in the assay with Mus musculus [7] it was 25.6 g mouse-1; in the assay on Mus musculus [9] it was 26.8 g mouse-1; with Mus musculus [10], 5.8 g mouse-1; in the assay on Mus musculus [11] it was 4.4 g mouse-1; in the assay on Mus musculus [15], 26.4 g mouse-1. Also, the Survival median in the assay on Mus musculus [5] was 12; in the assay on Mus musculus [8], 12; in the assay with Mus musculus [13], 13. Also, the IC50 with L1210 was 38 µM. In the assay with Mus musculus [14], this molecule came in with an ILS at 16 mg/kg of 0%. In addition, the ILS at 8 mg/kg in the assay with Mus musculus [17] is 0%.
On to `CCOC(=O)[C@H]1OC(n2cc(F)c(=O)[nH]c2=O)[C@H](O)[C@@H]1O` (stereo not given in full), for which the IC50 in the assay on L1210 is over 1000 µM.

Values taken from ChEMBL document CHEMBL1122125, “Synthesis and in vivo antitumor activity of potential 5-fluorouracil prodrugs” (1982).
